pIC50: −log10 of the molar value. Bridge positions count the residues as written; N and C are the ends. Square brackets hold non-standard residues; d marks the D form. Peptide text beside a SMILES is read from it. R8 = C=CCCCCCC[C@@](C)(N)C(=O)O; S5 = C=CCCC[C@](C)(N)C(=O)O
Assays:
[1] = tested on: Human immunodeficiency virus 1; assay: Antiviral activity against HIV-1 3B infected in human MT-2 cells assessed as reduction in p24 antigen level incubated for overnight measured on fourth day post infection by multi-cycle infection assay based sandwich ELISA; assay type: functional, organism-based; conditions: Human immunodeficiency virus 1, 3B, MT2
Procedure, shortened: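 Multi-cycle infection in MT-2 cells; read-out is reduction of p24 levels. IC50 derived from dose-response.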

[2] = tested on: Human immunodeficiency virus 1; assay: Antiviral activity against HIV-1 NL4-3-HXB2 pseudovirus co-transfected with luciferase gene infected in human TZM-bl cells assessed as reduction of luciferase production after 3 days by single-cycle neutralization assay; assay type: functional, organism-based; conditions: Human immunodeficiency virus 1, NL4-3-HXB2, TZM-bl, 72 h
Procedure, shortened: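 Single-cycle neutralization in TZM-bl cells; read-out is reduction of luciferase production. IC50 derived from dose-response.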

[3] = Cytotoxicity against human MT2 cells after 4 days by XTT assay; assay type: cell-based
[4] = Cytotoxicity against human TZM-bl cells after 3 days by XTT assay; assay type: cell-based
[5] = Drug uptake in human HEK293T cells assessed as increase in fluorescence at 5 uM after 2 hrs by confocal microscopy; assay type: ADME, cell-based; conditions: hek-293t
Procedure, shortened: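 HEK293T cells were incubated with 5 μM FITC-labeled peptide at 37°C for 2 h. Intracellular fluorescence was imaged by confocal microscopy, with DIC images alongside.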

Row | Compound | pIC50 [1] | pIC50 [2] | CC50 at 96 h [3] [µM] | CC50 at 72 h [4] [µM] | Drug uptake [5]
1 | CC[C@H](C)[C@H](NC(C)=O)C(=O)N[C@@H](CO)C(=O)N[C@@H](Cc1ccccc1)C(=O)N[C@@H]1CSCc2ccc(cc2)-c2ccc(cc2)CSC[C@@H](C(=O)N[C@@H](CCC(=O)O)C(=O)N[C@@H](CO)C(=O)NCC(=O)N[C@@H](CO)C(N)=O)NC(=O)[C@H](Cc2ccc(O)cc2)NC(=O)[C@H](Cc2ccc(O)cc2)NC(=O)[C@H](CC(=O)O)NC(=O)[C@H](C)NC(=O)[C@H](CC(C)C)NC(=O)[C@H](CCC(=O)O)NC1=O | 5.39 | 5.85 | 26 | > 52 | –
2 | CC[C@H](C)[C@H](N)C(=O)N[C@@H](CO)C(=O)N[C@@H](Cc1ccccc1)C(=O)N[C@]1(C)CCCCCC/C=C\CCC[C@@](C)(C(=O)N[C@@H](CCC(=O)O)C(=O)N[C@@H](CO)C(=O)NCC(=O)N[C@@H](CO)C(=O)O)NC(=O)[C@H](Cc2ccc(O)cc2)NC(=O)[C@H](Cc2ccc(O)cc2)NC(=O)[C@H](CC(=O)O)NC(=O)[C@H](CC(C)C)NC(=O)[C@H](CC(C)C)NC(=O)[C@H](CCC(=O)O)NC1=O (H-ISF[R8]ELLDYY[S5]ESGS-OH; staple (Z) 4-11) | 5.82 | 5.70 | > 189 | > 189 | –
3 | CC[C@H](C)[C@H](NC(C)=O)C(=O)N[C@@H](CO)C(=O)N[C@@H](Cc1ccccc1)C(=O)N[C@@H]1CSCc2ccc(cc2)-c2ccc(cc2)CSC[C@@H](C(=O)N[C@@H](CCC(=O)O)C(=O)N[C@@H](CO)C(=O)NCC(=O)N[C@@H](CO)C(N)=O)NC(=O)[C@H](C)NC(=O)[C@H](Cc2ccc(O)cc2)NC(=O)[C@H](CC(=O)O)NC(=O)[C@H](CC(C)C)NC(=O)[C@H](CC(C)C)NC(=O)[C@H](CCC(=O)O)NC1=O | 4.85 | 4.76 | > 107 | > 107 | –
4 | CC[C@H](C)[C@H](NC(C)=O)C(=O)N[C@@H](CO)C(=O)N[C@@H](Cc1ccccc1)C(=O)N[C@@H]1CSCc2ccc(cc2)-c2ccc(cc2)CSC[C@@H](C(=O)N[C@@H](CCC(=O)O)C(=O)N[C@@H](CO)C(=O)NCC(=O)N[C@@H](CO)C(N)=O)NC(=O)[C@H](Cc2ccc(O)cc2)NC(=O)[C@H](Cc2ccc(O)cc2)NC(=O)[C@H](CC(N)=O)NC(=O)[C@H](CC(C)C)NC(=O)[C@H](CC(C)C)NC(=O)[C@H](CCC(=O)O)NC1=O | 5.06 | 5.74 | > 102 | > 102 | –
5 | CC[C@H](C)[C@H](NC(=S)Nc1ccc(-c2c3ccc(=O)cc-3oc3cc(O)ccc23)c(C(=O)O)c1)C(=O)N[C@@H](CO)C(=O)N[C@@H](Cc1ccccc1)C(=O)N[C@@H]1CSCc2ccc(cc2)-c2ccc(cc2)CSC[C@@H](C(=O)N[C@@H](CCC(=O)O)C(=O)N[C@@H](CO)C(=O)NCC(=O)N[C@@H](CO)C(=O)O)NC(=O)[C@H](Cc2ccc(O)cc2)NC(=O)[C@H](Cc2ccc(O)cc2)NC(=O)[C@H](CC(=O)O)NC(=O)[C@H](CC(C)C)NC(=O)[C@H](CC(C)C)NC(=O)[C@H](CCC(=O)O)NC1=O | – | – | – | – | Active

— ChEMBL document CHEMBL3232893, “Design of antiviral stapled peptides containing a biphenyl cross-linker” (Bioorg Med Chem Lett, 2014)
